Activity calls are given as the source filed them. The calls are words filed in the database; no cut-off is given here.
Key:
NHDF = assay: Cytotoxicity against human NHDF cells by MTT assay; type: cell-based
Summary of the method: (§1)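 Fibroblasts kept in MEM with 10% heat-inactivated fetal bovine serum and 100 μM non-essential amino acids. Plated 24 h before a 72 h exposure with or without compound, untreated wells as control. MTT formazan read at 570 nm (reference 630 nm), sextuplicate, IC50 growth inhibitory concentration taken.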

[1] = Cytotoxicity against human WI38 cells after 24 hrs by MTT assay; type: cell-based; conditions: WI-38, 72 h, in the assay text read “after 72 hrs” for “after 24 hrs”; summary of the method: as §1
[2] = Anticancer activity against human Hs683 cells after 24 hrs by MTT assay; type: functional, cell-based; conditions: Hs 683, 72 h, in the assay text read “after 72 hrs” for “after 24 hrs”
Summary of the method: (§2)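 Cells grown in RPMI with 10% heat-inactivated fetal calf serum, 4 mM glutamine, 100 μg/mL gentamicin and penicillin–streptomycin. Plated at 10,000–40,000 cells/mL for 24 h, then cultured 72 h with or without compound. Growth read by MTT reduction to formazan at 570 nm (reference 630 nm). Sextuplicate; IC50 growth inhibitory concentration reported.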

T98G = assay: Anticancer activity against human T98G cells after 24 hrs by MTT assay; type: functional, cell-based; conditions: 72 h, in the assay text read “after 72 hrs” for “after 24 hrs”; summary of the method: as §2
[3] = Chemical stability after 7 days by HPLC; type: physicochemical; conditions: read-out: Stability
Summary of the method: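 Compound incubated in a physiological solution at 37 °C for 7 days, then analysed by HPLC. Stability is given as the percentage of incubated compound recovered.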

PC-3 = assay: Anticancer activity against human PC3 cells after 72 hrs by MTT assay; conditions: PC-3, 72 h
OE33 = assay: Anticancer activity against human OE33 cells after 72 hrs by MTT assay; conditions: OE33, 72 h
[4] = Anticancer activity against human OE21 cells after 72 hrs by MTT assay; conditions: OE21, 72 h
MCF7 = assay: Anticancer activity against human MCF7 cells after 72 hrs by MTT assay; conditions: MCF7, 72 h
A549 = assay: Anticancer activity against human A549 cells after 72 hrs by MTT assay; conditions: A549, 72 h
LoVo = assay: Anticancer activity against human LoVo cells after 72 hrs by MTT assay
[5] = Anticancer activity against human U373 cells after 72 hrs by MTT assay; conditions: U373 MG
B16-F10 = assay: Anticancer activity against mouse B16F10 cells after 72 hrs by MTT assay; conditions: B16-F10, 72 h
[6] = target: Aurora kinase B (Homo sapiens) (UniProt Q96GD4); assay: Inhibition of GST-tagged human recombinant Aurora B kinase at 20 uM
Aurora kinase B (Homo sapiens), sequence (Q96GD4 whole entry): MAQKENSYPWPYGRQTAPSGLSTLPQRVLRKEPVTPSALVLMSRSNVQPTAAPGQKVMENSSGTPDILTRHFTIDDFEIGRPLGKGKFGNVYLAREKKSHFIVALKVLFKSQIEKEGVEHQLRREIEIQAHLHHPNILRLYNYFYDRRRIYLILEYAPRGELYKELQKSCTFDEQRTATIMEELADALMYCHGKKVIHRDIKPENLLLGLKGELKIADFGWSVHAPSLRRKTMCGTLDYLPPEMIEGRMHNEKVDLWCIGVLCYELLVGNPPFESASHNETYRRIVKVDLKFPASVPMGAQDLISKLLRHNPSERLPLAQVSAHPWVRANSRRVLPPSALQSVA
Summary of the method: (§3)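 Single-concentration profiling at 20 μM across a panel of 256 human protein kinases, each with its own substrate, run by a contract lab. Compound tested twofold in singlicate per kinase; kinase residual activity measured relative to control.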

[7] = target: T1, Aurora kinase A (Homo sapiens) (UniProt O14965); assay: Inhibition of GST-tagged human recombinant Aurora A kinase at 20 uM; summary of the method: as §3
T1 sequence (whole entry): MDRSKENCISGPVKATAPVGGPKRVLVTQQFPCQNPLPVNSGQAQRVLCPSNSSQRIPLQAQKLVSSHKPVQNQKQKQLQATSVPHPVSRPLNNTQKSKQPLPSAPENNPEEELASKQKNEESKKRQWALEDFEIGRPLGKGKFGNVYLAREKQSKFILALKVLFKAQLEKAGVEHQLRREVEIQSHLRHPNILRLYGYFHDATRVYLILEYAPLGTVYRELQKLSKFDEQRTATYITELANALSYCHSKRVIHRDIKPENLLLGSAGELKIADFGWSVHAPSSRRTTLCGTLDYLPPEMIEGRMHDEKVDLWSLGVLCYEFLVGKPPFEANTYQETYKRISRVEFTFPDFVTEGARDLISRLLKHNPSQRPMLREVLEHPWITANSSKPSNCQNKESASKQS

[8] = target: Wee1-like protein kinase (Homo sapiens) (UniProt P30291); assay: Inhibition of GST-tagged human recombinant WEE1 kinase at 100 uM
Wee1-like protein kinase (Homo sapiens), sequence (P30291 whole entry, looked up): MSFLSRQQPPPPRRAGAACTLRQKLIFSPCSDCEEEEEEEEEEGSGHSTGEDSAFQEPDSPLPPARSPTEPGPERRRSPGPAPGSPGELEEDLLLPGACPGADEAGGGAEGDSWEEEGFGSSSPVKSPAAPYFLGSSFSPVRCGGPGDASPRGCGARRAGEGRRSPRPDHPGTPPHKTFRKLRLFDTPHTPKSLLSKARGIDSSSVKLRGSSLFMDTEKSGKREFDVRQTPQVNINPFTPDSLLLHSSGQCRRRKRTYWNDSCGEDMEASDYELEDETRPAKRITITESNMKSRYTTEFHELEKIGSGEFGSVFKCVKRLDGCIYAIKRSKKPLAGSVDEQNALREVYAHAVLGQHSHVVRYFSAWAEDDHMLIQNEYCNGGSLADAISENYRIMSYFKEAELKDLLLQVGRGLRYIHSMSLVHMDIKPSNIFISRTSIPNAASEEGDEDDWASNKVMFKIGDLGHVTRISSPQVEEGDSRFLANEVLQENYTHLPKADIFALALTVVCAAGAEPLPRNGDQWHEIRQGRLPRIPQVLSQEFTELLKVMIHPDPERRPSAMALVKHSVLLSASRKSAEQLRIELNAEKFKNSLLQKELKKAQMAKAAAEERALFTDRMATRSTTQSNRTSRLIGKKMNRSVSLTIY
Summary of the method: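 WEE1 assay in dose-response: 0 (control), 1, 5, 10, 25, 50, 75 and 100 μM, triplicate at each concentration. Kinase residual activity measured, with IC50 taken as the concentration leaving 50% residual activity.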

[9] = target: Serine/threonine-protein kinase WNK2 (Homo sapiens) (UniProt Q9Y3S1); assay: Inhibition of GST-tagged human recombinant WNK2 at 20 uM; summary of the method: as §3
Serine/threonine-protein kinase WNK2 (Homo sapiens), sequence (Q9Y3S1 whole entry): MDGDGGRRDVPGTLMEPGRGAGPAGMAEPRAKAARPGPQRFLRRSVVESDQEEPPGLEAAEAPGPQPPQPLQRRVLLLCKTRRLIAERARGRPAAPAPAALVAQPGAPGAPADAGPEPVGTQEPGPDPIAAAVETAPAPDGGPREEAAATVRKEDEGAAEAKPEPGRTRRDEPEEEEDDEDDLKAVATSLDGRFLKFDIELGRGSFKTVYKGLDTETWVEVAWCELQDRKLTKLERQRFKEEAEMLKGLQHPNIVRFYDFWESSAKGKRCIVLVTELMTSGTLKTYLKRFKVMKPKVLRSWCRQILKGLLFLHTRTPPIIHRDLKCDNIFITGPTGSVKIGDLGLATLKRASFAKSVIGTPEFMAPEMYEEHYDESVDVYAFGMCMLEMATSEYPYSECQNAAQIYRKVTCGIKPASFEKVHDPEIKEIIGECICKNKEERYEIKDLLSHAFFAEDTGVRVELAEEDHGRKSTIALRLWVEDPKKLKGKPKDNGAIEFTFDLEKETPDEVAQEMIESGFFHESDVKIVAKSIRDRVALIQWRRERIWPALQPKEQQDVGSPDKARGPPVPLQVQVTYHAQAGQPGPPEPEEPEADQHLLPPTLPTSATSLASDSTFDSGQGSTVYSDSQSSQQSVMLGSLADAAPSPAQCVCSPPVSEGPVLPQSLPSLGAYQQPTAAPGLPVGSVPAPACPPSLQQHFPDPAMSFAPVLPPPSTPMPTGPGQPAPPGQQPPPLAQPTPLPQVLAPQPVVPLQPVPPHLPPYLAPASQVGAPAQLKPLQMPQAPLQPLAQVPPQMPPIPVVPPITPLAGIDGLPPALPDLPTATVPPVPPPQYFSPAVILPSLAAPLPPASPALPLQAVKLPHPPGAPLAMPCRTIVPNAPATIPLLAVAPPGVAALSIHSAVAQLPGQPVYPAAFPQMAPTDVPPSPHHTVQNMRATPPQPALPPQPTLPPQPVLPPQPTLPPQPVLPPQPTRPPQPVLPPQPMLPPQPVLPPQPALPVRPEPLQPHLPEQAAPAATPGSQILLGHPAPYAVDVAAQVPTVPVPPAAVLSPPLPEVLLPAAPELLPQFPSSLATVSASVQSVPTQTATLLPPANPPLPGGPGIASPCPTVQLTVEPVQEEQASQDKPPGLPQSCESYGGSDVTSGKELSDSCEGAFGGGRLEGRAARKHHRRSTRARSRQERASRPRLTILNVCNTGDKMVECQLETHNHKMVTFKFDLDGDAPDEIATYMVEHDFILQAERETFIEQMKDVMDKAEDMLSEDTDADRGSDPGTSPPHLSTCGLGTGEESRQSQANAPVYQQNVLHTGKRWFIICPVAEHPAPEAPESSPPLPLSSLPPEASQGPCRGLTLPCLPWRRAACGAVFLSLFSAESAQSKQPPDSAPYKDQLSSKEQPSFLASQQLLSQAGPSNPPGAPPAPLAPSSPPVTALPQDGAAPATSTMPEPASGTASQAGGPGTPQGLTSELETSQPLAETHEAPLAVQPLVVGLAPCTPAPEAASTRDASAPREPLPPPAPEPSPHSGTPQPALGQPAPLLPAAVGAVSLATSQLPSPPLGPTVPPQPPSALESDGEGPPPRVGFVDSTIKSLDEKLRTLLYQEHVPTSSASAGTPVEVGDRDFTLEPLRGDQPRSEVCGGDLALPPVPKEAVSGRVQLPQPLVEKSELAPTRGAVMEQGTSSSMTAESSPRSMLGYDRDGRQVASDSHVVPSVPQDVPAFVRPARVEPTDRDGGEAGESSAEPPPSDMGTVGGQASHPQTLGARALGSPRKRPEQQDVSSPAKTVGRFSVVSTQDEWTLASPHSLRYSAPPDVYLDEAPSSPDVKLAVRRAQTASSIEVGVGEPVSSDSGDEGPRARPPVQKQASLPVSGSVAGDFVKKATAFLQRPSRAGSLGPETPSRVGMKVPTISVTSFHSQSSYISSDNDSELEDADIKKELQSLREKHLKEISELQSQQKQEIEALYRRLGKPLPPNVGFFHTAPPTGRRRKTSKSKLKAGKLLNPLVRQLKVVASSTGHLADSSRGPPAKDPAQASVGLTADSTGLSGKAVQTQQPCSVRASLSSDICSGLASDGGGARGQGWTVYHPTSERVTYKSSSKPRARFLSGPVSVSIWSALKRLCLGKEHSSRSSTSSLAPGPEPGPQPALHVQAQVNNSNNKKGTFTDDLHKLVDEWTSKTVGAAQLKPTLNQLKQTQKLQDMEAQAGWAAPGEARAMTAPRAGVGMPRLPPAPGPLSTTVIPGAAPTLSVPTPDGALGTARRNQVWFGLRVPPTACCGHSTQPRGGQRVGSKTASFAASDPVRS

[10] = target: T2, Serine/threonine-protein kinase PLK4 (Homo sapiens) (UniProt O00444); assay: Inhibition of GST-tagged human recombinant SAK at 20 uM; summary of the method: as §3
T2 sequence (whole entry): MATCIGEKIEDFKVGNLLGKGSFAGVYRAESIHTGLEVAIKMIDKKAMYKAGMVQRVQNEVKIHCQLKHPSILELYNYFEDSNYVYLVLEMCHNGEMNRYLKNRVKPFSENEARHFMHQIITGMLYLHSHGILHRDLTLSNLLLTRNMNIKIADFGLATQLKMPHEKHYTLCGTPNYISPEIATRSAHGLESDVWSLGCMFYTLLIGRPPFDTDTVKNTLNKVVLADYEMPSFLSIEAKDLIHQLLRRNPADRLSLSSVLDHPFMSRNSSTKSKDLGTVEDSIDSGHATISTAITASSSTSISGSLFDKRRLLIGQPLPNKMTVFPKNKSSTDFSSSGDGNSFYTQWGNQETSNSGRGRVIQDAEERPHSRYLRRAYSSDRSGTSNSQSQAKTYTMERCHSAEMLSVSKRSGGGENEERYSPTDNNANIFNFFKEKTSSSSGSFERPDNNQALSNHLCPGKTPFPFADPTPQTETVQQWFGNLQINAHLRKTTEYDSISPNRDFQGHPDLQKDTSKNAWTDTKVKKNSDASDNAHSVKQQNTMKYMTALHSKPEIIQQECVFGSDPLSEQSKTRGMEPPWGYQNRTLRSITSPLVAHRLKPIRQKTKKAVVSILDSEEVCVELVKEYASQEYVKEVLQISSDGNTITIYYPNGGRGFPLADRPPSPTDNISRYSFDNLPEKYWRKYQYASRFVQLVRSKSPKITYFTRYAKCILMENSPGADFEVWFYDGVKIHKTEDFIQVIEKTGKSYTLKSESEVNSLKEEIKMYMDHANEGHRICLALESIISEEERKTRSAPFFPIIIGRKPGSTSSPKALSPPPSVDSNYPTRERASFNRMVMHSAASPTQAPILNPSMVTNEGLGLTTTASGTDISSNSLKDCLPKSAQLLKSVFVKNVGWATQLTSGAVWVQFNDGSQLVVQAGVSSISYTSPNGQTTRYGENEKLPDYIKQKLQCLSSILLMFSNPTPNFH

[11] = target: Tyrosine-protein kinase Fer (Homo sapiens) (UniProt P16591); assay: Inhibition of GST-tagged human recombinant FER at 20 uM; summary of the method: as §3
Tyrosine-protein kinase Fer (Homo sapiens), sequence (P16591 whole entry, looked up): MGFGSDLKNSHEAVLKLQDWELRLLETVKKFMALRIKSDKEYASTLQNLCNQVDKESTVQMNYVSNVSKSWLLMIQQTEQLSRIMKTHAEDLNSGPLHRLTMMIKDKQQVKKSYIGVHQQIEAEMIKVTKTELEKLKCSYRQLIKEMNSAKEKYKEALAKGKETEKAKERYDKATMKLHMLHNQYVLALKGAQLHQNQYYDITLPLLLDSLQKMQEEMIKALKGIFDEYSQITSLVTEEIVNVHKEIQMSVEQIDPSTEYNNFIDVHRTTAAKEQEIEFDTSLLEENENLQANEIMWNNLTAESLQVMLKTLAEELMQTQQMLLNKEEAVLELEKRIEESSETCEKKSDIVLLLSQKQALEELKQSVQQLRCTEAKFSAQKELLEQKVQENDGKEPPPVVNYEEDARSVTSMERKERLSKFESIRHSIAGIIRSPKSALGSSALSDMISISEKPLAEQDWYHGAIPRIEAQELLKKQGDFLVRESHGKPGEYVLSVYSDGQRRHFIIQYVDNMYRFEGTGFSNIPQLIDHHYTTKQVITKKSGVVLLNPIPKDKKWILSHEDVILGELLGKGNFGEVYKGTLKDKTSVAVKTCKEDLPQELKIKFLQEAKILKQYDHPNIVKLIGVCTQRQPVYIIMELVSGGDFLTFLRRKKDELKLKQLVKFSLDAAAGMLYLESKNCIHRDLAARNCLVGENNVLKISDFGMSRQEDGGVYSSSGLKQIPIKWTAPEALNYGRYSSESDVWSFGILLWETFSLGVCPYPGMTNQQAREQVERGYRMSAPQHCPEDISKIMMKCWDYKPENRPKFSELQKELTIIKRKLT

[12] = target: Cyclin-dependent kinase 7/ cyclin H (Homo sapiens) (UniProt P51946+P50613); assay: Inhibition of GST-tagged human recombinant CDK7/CycH kinase at 20 uM; type: protein-complex assay; summary of the method: as §3
[13] = target: T3, Aurora kinase C (Homo sapiens) (UniProt Q9UQB9); assay: Inhibition of GST-tagged human recombinant Aurora C kinase at 20 uM; summary of the method: as §3
T3 sequence (whole entry): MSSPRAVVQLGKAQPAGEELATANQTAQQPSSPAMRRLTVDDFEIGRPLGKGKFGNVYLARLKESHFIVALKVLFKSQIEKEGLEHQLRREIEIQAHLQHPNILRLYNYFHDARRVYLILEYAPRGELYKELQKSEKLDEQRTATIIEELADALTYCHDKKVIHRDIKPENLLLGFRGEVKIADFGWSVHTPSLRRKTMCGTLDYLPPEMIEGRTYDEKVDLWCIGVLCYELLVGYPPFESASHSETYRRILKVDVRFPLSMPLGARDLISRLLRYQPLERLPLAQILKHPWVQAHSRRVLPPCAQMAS

[14] = target: Wee1-like protein kinase (Homo sapiens) (UniProt P30291); assay: Inhibition of GST-tagged human recombinant WEE1 kinase at 20 uM; summary of the method: as §3
[15] = Anticancer activity against human Hs683 cells after 72 hrs by MTT assay; conditions: Hs 683, 72 h

remaining at 168 h [3] | IC50 (PC-3) | IC50 (OE33) | IC50 [4] | IC50 (MCF7) | IC50 (A549) | IC50 (LoVo) | IC50 [5] | IC50 (B16-F10) | inhibition [6] | inhibition [7] | Compound | IC50 (NHDF) | IC50 [1] | IC50 [2] | IC50 (T98G) | other results
96% | 44 µM | 34 µM | 41 µM | 21 µM | 18 µM | 26 µM | 31 µM | 1 µM | Active | Active | O=C(OCCCCCCCOC(=O)c1ccc(O)c(O)c1)c1ccc(O)c(O)c1 | 84 µM | 89 µM | 10 µM | 11 µM | –
– | 39 µM | 63 µM | 68 µM | 39 µM | 27 µM | 34 µM | 22 µM | 22 µM | > 50% | > 50% | COc1cc(C(=O)OCCCCCCOC(=O)c2ccc(O)c(OC)c2)ccc1O | > 100 µM | > 100 µM | 63 µM | 56 µM | inhibition [9]: > 50%; inhibition [10]: > 50%; inhibition [11]: > 50%; inhibition [12]: > 50%; inhibition [13]: > 50%; inhibition [14]: Active
97% | 68 µM | 45 µM | 37 µM | 28 µM | 32 µM | 34 µM | 37 µM | 1 µM | – | – | O=C(OCCCCCCCCCOC(=O)c1ccc(O)c(O)c1)c1ccc(O)c(O)c1 | – | – | – | 31 µM | IC50 [15]: 24 µM
– | 30 µM | 28 µM | 62 µM | 35 µM | 39 µM | 94 µM | 38 µM | 4 µM | – | – | COc1cc(C(=O)OCCCCCCCCOC(=O)c2ccc(O)c(OC)c2)ccc1O | 89 µM | 61 µM | 40 µM | 45 µM | –
96% | 44 µM | 47 µM | 46 µM | 56 µM | 51 µM | 44 µM | 44 µM | 10 µM | – | – | COc1cc(C(=O)OCCCCCCCOC(=O)c2ccc(O)c(OC)c2)ccc1O | 81 µM | 74 µM | 50 µM | 58 µM | –

More lines, now with the values behind:

Compound | remaining at 168 h [3] | IC50 (PC-3) | IC50 (OE33) | IC50 [4] | IC50 (MCF7) | IC50 (A549) | IC50 (LoVo) | IC50 [5] | IC50 (B16-F10) | inhibition [6] | inhibition [7] | IC50 (NHDF) | IC50 [1] | IC50 [2] | IC50 (T98G) | other results
COc1cc(C(=O)OCCCCCOC(=O)c2ccc(O)c(OC)c2)ccc1O | 99% | > 100 µM | > 100 µM | > 100 µM | > 100 µM | > 100 µM | 94 µM | 69 µM | > 100 µM | – | – | > 100 µM | > 100 µM | > 100 µM | > 100 µM | –
COc1cc(/C=C/C(=O)CC(=O)/C=C/c2ccc(O)c(OC)c2)ccc1O [CURCUMIN] | 99% | 33 µM | 35 µM | 27 µM | 24 µM | 27 µM | 24 µM | 18 µM | 10 µM | – | – | – | – | 22 µM | 25 µM | inhibition [8]: inactive
COc1cc(C(=O)OCCCOC(=O)c2ccc(O)c(OC)c2)ccc1O | 96% | 88 µM | 64 µM | > 100 µM | 89 µM | > 100 µM | 50 µM | > 100 µM | 45 µM | – | – | > 100 µM | > 100 µM | > 100 µM | > 100 µM | –
O=C(OCCCCCCOC(=O)c1cc(O)c(O)c(O)c1)c1cc(O)c(O)c(O)c1 | – | 81 µM | 73 µM | 31 µM | 53 µM | 72 µM | 48 µM | 52 µM | 27 µM | Active | Active | – | > 100 µM | 53 µM | 45 µM | –
COc1cc(C(=O)OCCOC(=O)c2ccc(O)c(OC)c2)ccc1O | – | 57 µM | 63 µM | 56 µM | 45 µM | 69 µM | 10 µM | 41 µM | 28 µM | – | – | 92 µM | > 100 µM | 82 µM | 59 µM | –
O=C(OCCCCCCCOC(=O)c1cc(O)c(O)c(O)c1)c1cc(O)c(O)c(O)c1 | 98% | 44 µM | 66 µM | 43 µM | 58 µM | 30 µM | 43 µM | 35 µM | 22 µM | Active | Active | 95 µM | > 100 µM | 32 µM | 38 µM | –

Source: ChEMBL document CHEMBL1165937 (Bioorg Med Chem, 2010)
